This is a sample that favours compounds with a hit; in the whole collection about 3.4% have one here.
S100A4 inh HTS: blocks human S100A4 binding to myosin IIA peptide | P26447 | S100A4/TAMRA-MyoIIA peptide fluorescence polarization | inhibition, % at 10.7 µM | 360,000 compounds, 0.14% hits | AID 652163;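 active = mean inhibition of at least 70% across replicates, with every replicate also reaching that level; inconclusive = mean inhibition reaches 70% but some replicates fall short; inactive = mean inhibition below 70%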
Target sequence (P26447 whole entry, looked up): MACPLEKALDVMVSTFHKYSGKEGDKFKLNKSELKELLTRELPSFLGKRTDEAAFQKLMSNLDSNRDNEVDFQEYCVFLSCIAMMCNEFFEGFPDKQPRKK
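Assay system: human S100A4 monomer with TAMRA-labelled myosin IIA peptide / Buffer or medium: Calcium-containing HEPES buffer, pH 7.2 / Reagent: TAMRA-labelled myosin IIA heavy-chain peptide probe, 5 nM / Compound: one dose per compound / Timing: polarization read 5 min after assay mix addition, stable 5–60 min / Benchmarks: neutral control DMSO, positive control TFP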
ERAP1 inh: blocks human ERAP1 aminopeptidase activity. inhibition, % at 10.7 µM. recombinant ERAP1, Leu-AMC fluorescence, 60 min. 340,000 compounds, 0.15% hits;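 active = mean replicate inhibition of at least 30%, or all replicates individually reaching that 30% level; inactive = mean below 30% and not every replicate reaching it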;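 note: 0% = neutral control wells and 100% = L-leucinethiol positive control wells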
SIRT5 block: blocks human SIRT5 desuccinylation of peptide. Purified SirT5, succinyl-peptide AMC, trypsin-coupled fluorescence. inhibition, % at 15 µM. 330,000 compounds, 1.1% hits. AID 652115; in the data active = inhibition above about 15%; inconclusive = no clear call, values can overlap the other calls
Target sequence (Q9NXA8 whole entry, looked up): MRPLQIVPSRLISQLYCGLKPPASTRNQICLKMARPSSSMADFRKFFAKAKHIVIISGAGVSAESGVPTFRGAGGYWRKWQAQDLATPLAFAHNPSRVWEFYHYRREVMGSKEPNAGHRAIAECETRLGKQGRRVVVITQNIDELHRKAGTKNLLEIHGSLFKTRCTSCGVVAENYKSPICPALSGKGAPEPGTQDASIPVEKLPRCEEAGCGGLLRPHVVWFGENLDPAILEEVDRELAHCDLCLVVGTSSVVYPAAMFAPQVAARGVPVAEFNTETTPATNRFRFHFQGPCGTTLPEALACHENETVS
E-sel inducer: E-selectin induction on HUVECs; activation, % at 7.58 µM; AID 686992; HUVEC E-selectin immunofluorescence imaging; normalized: neutral wells 0, TNF-alpha wells 100; 260,000 compounds, 0.37% hits; P16581;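 active = mean E-selectin-positive cell signal at least 10% of the positive control, reached in at least 60% of replicates, without over 20% cell loss; inconclusive = no rule given, readout overlaps actives, possibly toxicity-flagged; inactive = the rest, including those meeting only one limit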
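assay system = HUVEC, human umbilical vein endothelial cells | input = 3,000 HUVEC seeded per well | medium = EGM-2 growth medium on 0.1% gelatin-coated wells | dosing = one compound dose added by pin transfer | signal = immunofluorescence imaging | read-out basis = % PE-positive cells | control set = TNF-alpha, DMSO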
MLL AF4-AF9 inh: inhibitors of human MLL-AF4/AF9 interaction; P42568; AlphaScreen, biotin-AF4 peptide binding to FLAG-AF9; inhibition, % at 10 µM; 350,000 compounds, 0.47% hits;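 active = every replicate reaching a set inhibition limit, whatever the replicate mean, cut at about 25% in these data; inconclusive = mean inhibition reaches that limit but some replicates miss it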;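 note: 0% = plate neutral control median and 100% = total signal loss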
Ecoli rRNA inh: inhibits bacterial ribosomal RNA function over humanized ribosomes; E. coli WT GFP vs humanized-ribosome RFP mutants, fluorescence, 24 h; stronger effect = lower value; DMSO median 0, no signal -100; GFP signal change (wild-type ribosome), % (test concentration not listed); 350,000 compounds, 1.6% hits; AID 720706;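 active = significant combined selectivity score with lowered wild-type GFP, culture density cut under 30%, mutant RFP and density less affected; inactive = any of these conditions unmet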
Alpha interfer: AlphaScreen signal interference counter-screen hit; AID 720494; shares compounds with MLL AF4-AF9 inh; signal luminescence; 530 compounds, 45% hits; AC50, µM (series often up to 12 µM), for inactives: at the highest dose activity change, negative = inhibition; cut-off not given, nearly all actives have AC50 up to about 14 µM
AID977621: growth inhibition of wild-type GFP E. coli, dose response, H69 mutant RFP, cherry-pick. shares compounds with Ecoli rRNA inh. E. coli wild-type GFP strain growth, fluorescence, 24 h. activity change, negative = inhibition at 50 µM. 1,900 tested, under 10 active. AID 977621;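 active = Wild-type ribosome reporter drop at least double the humanized mutant ribosome reporter drop, growth loss under a set limit; inconclusive = no clear call, values can overlap the other calls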;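 note: wild-type GFP and H69 mutant RFP strains grown together 50/50 in each well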
AID977628: E. coli growth inhibition, wild-type GFP versus h24 humanized RFP strain, dose response, h24 mutant RFP vs wild-type GFP, cherry-pick; AID 977628; activity change, negative = inhibition at 50 µM; shares compounds with Ecoli rRNA inh; E. coli WT GFP strain growth, fluorescence, 24 h; 1,900 tested, under 10 active;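 active = compound lowering the normal-ribosome reporter at least twice as much as the humanized-ribosome reporter, growth loss under a set limit; inconclusive = no clear call, values can overlap the other calls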;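 note: wild-type GFP and h24 humanized RFP strains co-cultured 1 to 1 per well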
* = called active by the depositor.

What do the screens show for `N#Cc1ccc(-c2ccc([C@H]3[C@@H](CO)N4CCCCN(C(=O)Cc5ccccc5)C[C@@H]34)cc2)cc1`?
S100A4 inh HTS: 1; ERAP1 inh: -2; SIRT5 block: 0; E-sel inducer: -1; MLL AF4-AF9 inh: -9; Ecoli rRNA inh: -16

Results for O=C(O)[C@H]1[C@H](CO)[C@H]2Cn3c(ccc(-c4ccncc4)c3=O)[C@@H]1N2S(=O)(=O)c1ccccc1F ?
S100A4 inh HTS: 6; ERAP1 inh: -2; SIRT5 block: -45; E-sel inducer: 0; MLL AF4-AF9 inh: -6; Ecoli rRNA inh: 2

How did CCC(=O)N1[C@@H]2c3ccc(-c4ccc(F)cc4)c(=O)n3C[C@H]1[C@H](CO)[C@H]2C(=O)OC do in these assays?
S100A4 inh HTS: 1; ERAP1 inh: 0; SIRT5 block: -15; E-sel inducer: 0; MLL AF4-AF9 inh: -1; Ecoli rRNA inh: 1

How did O=C(c1ccc(Cl)cc1)C1CCCN(Cc2cccc3cnccc23)C1 (stereo not given) do in these assays?
S100A4 inh HTS: 10; ERAP1 inh: -3; SIRT5 block: -5; MLL AF4-AF9 inh: 7; Ecoli rRNA inh: -25*; AID977628: inconclusive

How did N#Cc1ccc(-c2ccc([C@H]3[C@H]4CN(C(=O)Cc5ccccc5)CCCCN4[C@H]3CO)cc2)cc1 do in these assays?
S100A4 inh HTS: 9; ERAP1 inh: -1; SIRT5 block: 1; E-sel inducer: 0; MLL AF4-AF9 inh: -7; Ecoli rRNA inh: 10

Results for CN1CCC(c2c[nH]c3ccccc23)C1 (stereo not given) ?
S100A4 inh HTS: 10; ERAP1 inh: 2; SIRT5 block: -2; E-sel inducer: 0; MLL AF4-AF9 inh: 5; Ecoli rRNA inh: -23*; AID977621: -7.4; AID977628: inconclusive

What do the screens show for `O=C(Cc1ccncc1)N1CCCCN2[C@H](CO)[C@H](c3ccc(C#Cc4ccccc4F)cc3)[C@@H]2C1`?
E-sel inducer: 0; MLL AF4-AF9 inh: -4; Ecoli rRNA inh: -19

Results for CSc1ncc(CN2CCCC(C(=O)c3cccc(Cl)c3)C2)cn1 (stereo not given) ?
S100A4 inh HTS: 1; ERAP1 inh: -3; SIRT5 block: 2; E-sel inducer: 2; MLL AF4-AF9 inh: 1; Ecoli rRNA inh: -21*; AID977621: -2.3; AID977628: -7.6

What do the screens show for `Cc1ccc(-c2cc(-c3ccc(C)cc3)[n+](-c3ccc(C(=O)[O-])cc3)c(-c3ccc(C)cc3)c2)cc1`?
S100A4 inh HTS: -4; E-sel inducer: 0; MLL AF4-AF9 inh: 26*; Ecoli rRNA inh: -21*; Alpha interfer: -27%; AID977628: inconclusive

Results for O=C(c1cc(-c2ccccc2)nc2ccccc12)N1CCC2(CC1)OCCO2 ?
S100A4 inh HTS: -10; ERAP1 inh: 2; SIRT5 block: 9; MLL AF4-AF9 inh: inconclusive; Ecoli rRNA inh: -8

How did Cc1c(-c2cccc(Cl)c2)nc2ccccc2c1C(=O)N1CCC2(CC1)OCCO2 do in these assays?
S100A4 inh HTS: 3; ERAP1 inh: 3; SIRT5 block: 1; E-sel inducer: 0; MLL AF4-AF9 inh: -2; Ecoli rRNA inh: -23*; AID977628: inconclusive

What do the screens show for `COc1ccc(C2CN(C)CC2C(=O)c2ccc(C)cc2)cc1Cl` (stereo not given)?
S100A4 inh HTS: -6; ERAP1 inh: -3; SIRT5 block: 1; MLL AF4-AF9 inh: 6; Ecoli rRNA inh: -28*; AID977621: inconclusive; AID977628: inconclusive
